Among the data in ChEMBL document CHEMBL1155986, “Discovery of 4H-pyrazolo[1,5-a]pyrimidin-7-ones as potent inhibitors of hepatitis C virus polymerase” (Bioorg Med Chem Lett, 2009) are IC50 and Activity values, retold here.

Experiment [1] is described as follows: Inhibition of HCV NS5B deltaC55 polymerase assessed as [3H]GTP incorporation after 50 min by scintillation proximity assay. Further details: species or system Hepacivirus hominis; call rule not given here. In short, it runs like this:
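NS5B Δ55 construct (6 nM) with biotinylated oligoG12/polyC template/primer, [3H]-GTP and unlabelled GTP, in 20 mM HEPES pH 7.3, 7.5 mM DTT, 10 mM MgCl2, 60 mM NaCl, BSA and RNasIN. Reactions ran 50 min at room temperature, were stopped with streptavidin SPA beads containing 100 mM EDTA, and were scintillation counted. IC50 came from single experiments over 11 twofold dilutions, accepted only if the positive internal control fell within its SD range.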

Experiment [2] in a line: Inhibition of HCV NS5B deltaC21 polymerase assessed as [3H]GTP incorporation after 3 hrs by scintillation proximity assay. Also on record: species or system Hepacivirus hominis. Summed up: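 Scintillation proximity assay with the NS5B Δ21 construct at 50 nM, using a polyC/oligoG template/primer with raised GTP and [3H]-GTP levels. The reaction ran 3 h at room temperature, and labelled GTP incorporation was read by scintillation counting.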

Experiment [3] deals with Hepatitis C virus. The experiment in a line: Antiviral activity against HCV by cell-based replicon assay. Type of experiment: functional, Hepacivirus hominis.

Regarding `O=C(O)c1cc2[nH]c(-c3ccc(Oc4cccc(C(F)(F)F)c4)cc3)c(C3CCCCC3)c(=O)n2n1`, the 50% inhibitory concentration (IC50) in experiment [1] was 0.93 µM; in experiment [2] it was “Not Active”.

In the case of `O=C(O)c1cc2[nH]c(-c3ccc(OCc4ccccc4)cc3)c(CCC3CCCCC3)c(=O)n2n1`, the IC50 in experiment [1] was 0.6 µM; in experiment [2] (read-out: IC50), 0.17 µM.

Take `O=C(N[C@@H](Cc1c[nH]c2ccccc12)C(=O)O)c1cc2[nH]c(-c3cccs3)c(C3CCCCC3)c(=O)n2n1`: the IC50 in experiment [2] (read-out: IC50) is 0.2 µM.

`C=CCCc1c(-c2ccc(OCc3ccccc3)cc2)[nH]c2cc(C(=O)O)nn2c1=O`: the IC50 was 15 µM in experiment [1] and 6.7 µM in experiment [2] (read-out: IC50).

Consider `O=C(O)c1cc2[nH]c(-c3ccc(OCc4ccccc4)cc3)c(CC3CCCCC3)c(=O)n2n1`, for which the IC50 amounted to 3.8 µM in experiment [1] and 0.4 µM in experiment [2] (read-out: IC50).

Consider `O=C(O)c1cc2[nH]c(-c3ccc(OCc4ccccc4)cc3)c(Cc3ccccc3)c(=O)n2n1`, for which the IC50 in experiment [1] is 8.9 µM; in experiment [2] (read-out: IC50), 4.2 µM.

Regarding `O=C(O)c1cc2[nH]c(-c3ccc(OCc4ccccc4)cc3)c(CC3CCCO3)c(=O)n2n1` (stereo not drawn), the values for the 50% inhibitory concentration (IC50) in experiment [1] and in experiment [2] (read-out: IC50) were over 12.5 µM and 10 µM, respectively.

Regarding `COc1cccc(COc2ccc(-c3[nH]c4cc(C(=O)O)nn4c(=O)c3C3CCCCC3)cc2)c1`, the results for the half-maximal inhibitory concentration (IC50) in experiment [1] and in experiment [2] (read-out: IC50) were 1.2 µM and 1 µM, respectively.

In the case of `O=C(N[C@@H](Cc1c[nH]cn1)C(=O)O)c1cc2[nH]c(-c3ccco3)c(C3CCCCC3)c(=O)n2n1`, the concentration for half-maximal inhibition (IC50) in experiment [2] (read-out: IC50) turned out to be 0.64 µM.

As for `O=C(O)c1cc2[nH]c(-c3ccc(Oc4cccc(Cl)c4)cc3)c(C3CCCCC3)c(=O)n2n1`, the results for the IC50 in experiment [1] and in experiment [2] were 3.3 µM and “Not Active”, respectively.

With `O=C(N[C@@H](Cc1ccc(O)cc1)C(=O)O)c1cc2[nH]c(-c3ccco3)c(C3CCCCC3)c(=O)n2n1`, the IC50 in experiment [2] (read-out: IC50) was 0.07 µM.

Take `COC(=O)[C@H](Cc1c[nH]c2ccccc12)NC(=O)c1cc2[nH]c(-c3ccco3)c(C3CCCCC3)c(=O)n2n1`: the IC50 in experiment [2] (read-out: IC50) stood at 0.27 µM.

Regarding `O=C(N[C@@H](Cc1c[nH]c2ccccc12)C(=O)O)c1cc2[nH]c(-c3cccc(F)c3)c(C3CCCCC3)c(=O)n2n1`, the 50% inhibitory concentration (IC50) in experiment [2] (read-out: IC50) stood at 0.23 µM.

`O=C(O)c1cc2[nH]c(-c3ccc(-c4ccccc4)cc3)c(C3CCCCC3)c(=O)n2n1`: the IC50 in experiment [1] worked out at 3.3 µM; in experiment [2] (read-out: IC50) it was 3.1 µM.

For `O=C(O)c1cc2[nH]c(-c3ccc(OCc4cccc(OC(F)(F)F)c4)cc3)c(C3CCCCC3)c(=O)n2n1`, the 50% inhibitory concentration (IC50) is 2.2 µM in experiment [1] and 1.5 µM in experiment [2] (read-out: IC50).

Regarding `CC(C)Cc1c(-c2ccc(OCc3ccccc3)cc2)[nH]c2cc(C(=O)O)nn2c1=O`, the IC50 came out at 15 µM in experiment [1] and 9.5 µM in experiment [2] (read-out: IC50).

As for `COCCc1c(-c2ccc(OCc3ccccc3)cc2)[nH]c2cc(C(=O)O)nn2c1=O`, the concentration for half-maximal inhibition (IC50) in experiment [1] was 13 µM; in experiment [2] (read-out: IC50) it was 3.7 µM.

Take `O=C(O)c1cc2[nH]c(-c3ccc(Oc4ccccc4)cc3)c(C3CCCCC3)c(=O)n2n1`: the 50% inhibitory concentration (IC50) in experiment [1] was 6.3 µM; in experiment [2], “Not Active”.

On to `O=C(O)c1cc2[nH]c(-c3cccc(F)c3)c(C3CCCCC3)c(=O)n2n1`, for which the 50% inhibitory concentration (IC50) amounted to 2.3 µM in experiment [1] and 0.38 µM in experiment [2] (read-out: IC50).

For the molecule `COc1cccc(Oc2ccc(-c3[nH]c4cc(C(=O)O)nn4c(=O)c3C3CCCCC3)cc2)c1`, the IC50 is 0.9 µM in experiment [1] and “Not Active” in experiment [2].

Take `O=C(NS(=O)(=O)Cc1ccccc1)c1cc2[nH]c(-c3ccco3)c(C3CCCCC3)c(=O)n2n1`: in experiment [2] (read-out: IC50), the half-inhibitory concentration (IC50) is 0.18 µM.

Take `O=C(O)c1cc2[nH]c(-c3ccc(OCc4ccccc4)cc3)c(C3CCCCC3)c(=O)n2n1`: the IC50 in experiment [1] turned out to be 1.5 µM; in experiment [2] (read-out: IC50) it was 1 µM.

As for `O=C(O)c1cc2[nH]c(-c3ccc(OCc4ccccc4)cc3)c(-c3ccccc3)c(=O)n2n1`, the concentration for half-maximal inhibition (IC50) in experiment [1] is over 50 µM; in experiment [2] (read-out: IC50) it was over 12.5 µM.

`O=C(N[C@H](Cc1ccc(O)cc1)C(=O)O)c1cc2[nH]c(-c3ccco3)c(C3CCCCC3)c(=O)n2n1`: in experiment [2] (read-out: IC50), the concentration for half-maximal inhibition (IC50) is 0.3 µM.

Consider `O=C(O)c1cc2[nH]c(-c3ccc(OCc4ccccc4)cc3)c(CCc3ccccc3)c(=O)n2n1`, for which the 50% inhibitory concentration (IC50) amounted to 2.2 µM in experiment [1] and 1.2 µM in experiment [2] (read-out: IC50).

On to `O=C(N[C@@H](Cc1c[nH]c2ccccc12)C(=O)O)c1cc2[nH]c(-c3ccco3)c(C3CCCCC3)c(=O)n2n1`, for which the half-inhibitory concentration (IC50) in experiment [2] (read-out: IC50) came to 0.05 µM. Besides, the Activity in experiment [3] turned out to be 50 µM.

Consider `C=CCc1c(-c2ccc(OCc3ccccc3)cc2)[nH]c2cc(C(=O)O)nn2c1=O`, for which the 50% inhibitory concentration (IC50) in experiment [1] was over 50 µM; in experiment [2] (read-out: IC50) it was over 12.5 µM.

For the molecule `O=C(O)c1cc2[nH]c(-c3ccc(OCc4ccccc4)cc3)c(CC3CCC3)c(=O)n2n1`, the concentration for half-maximal inhibition (IC50) was determined as 8.8 µM in experiment [1] and 2.8 µM in experiment [2] (read-out: IC50).

With `COc1ccc(-c2[nH]c3cc(C(=O)O)nn3c(=O)c2C2CCCCC2)cc1`, the figures for the half-inhibitory concentration (IC50) in experiment [1] and in experiment [2] were 3.9 µM and “Not Active”, respectively.

Turning to `O=C(O)c1cc2[nH]c(-c3ccc(Cc4ccccc4)cc3)c(C3CCCCC3)c(=O)n2n1`, the half-inhibitory concentration (IC50) in experiment [1] was 4 µM; in experiment [2] (read-out: IC50) it was 2.6 µM.

Regarding `O=C(O)c1cc2[nH]c(-c3ccc(OCc4ccccc4)cc3)c(CCCc3ccccc3)c(=O)n2n1`, the IC50 came to 5.9 µM in experiment [1] and 2.5 µM in experiment [2] (read-out: IC50).

On to `O=C(N[C@H](C(=O)O)c1ccc(O)cc1)c1cc2[nH]c(-c3ccco3)c(C3CCCCC3)c(=O)n2n1`, for which, in experiment [2] (read-out: IC50), the IC50 came to 0.2 µM.

Consider `O=C(N[C@@H](Cc1ccc(O)cc1)C(=O)O)c1cc2[nH]c(-c3cccc(F)c3)c(C3CCCCC3)c(=O)n2n1`, for which, in experiment [2] (read-out: IC50), the IC50 came out at 0.68 µM.

On to `CC(C)CCc1c(-c2ccc(OCc3ccccc3)cc2)[nH]c2cc(C(=O)O)nn2c1=O`, for which the IC50 in experiment [1] turned out to be 5.8 µM; in experiment [2] (read-out: IC50) it was 1.5 µM.

Regarding `O=C(O)c1cc2[nH]c(-c3cccs3)c(C3CCCCC3)c(=O)n2n1`, the figures for the half-maximal inhibitory concentration (IC50) in experiment [1] and in experiment [2] (read-out: IC50) were 6.4 µM and 1.1 µM, respectively.

For `O=C(O)c1cc2[nH]c(-c3ccco3)c(C3CCCCC3)c(=O)n2n1`, the IC50 in experiment [1] is 2.8 µM; in experiment [2] (read-out: IC50) it was 0.29 µM.

As for `O=C(N[C@@H](Cc1c[nH]c2ccccc12)C(=O)O)c1cc2[nH]c(-c3ccoc3)c(C3CCCCC3)c(=O)n2n1`, the IC50 in experiment [2] (read-out: IC50) amounted to 0.06 µM.

`CC(C)=CCCc1c(-c2ccc(OCc3ccccc3)cc2)[nH]c2cc(C(=O)O)nn2c1=O`: the results for the IC50 in experiment [1] and in experiment [2] (read-out: IC50) were 10 µM and 3.5 µM, respectively.

Take `O=C(O)c1cc2[nH]c(-c3ccc(OCc4cccc(C(F)(F)F)c4)cc3)c(C3CCCCC3)c(=O)n2n1`: the IC50 was found to be 1.8 µM in experiment [1] and 0.9 µM in experiment [2] (read-out: IC50).
